Measured values as given in ChEMBL document CHEMBL1128294, “Farnesyl derivatives of rigid carboxylic acids-inhibitors of ras-dependent cell growth” (J Med Chem, 1995).

Experiments:
EJ [1] = assay: Effective concentration required for 50% inhibition of growth of human Ha-ras-transformed rat 1 (EJ)cells; assay type: functional, cell-based
Method in brief: (§1)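 Ha-ras-transformed Rat1 (EJ) cells grown in DMEM/10% FCS with compound in 0.1% DMSO (vehicle controls 0.1% DMSO), 7-day cultures. Cell number by direct counting gives dose–response curves, and EC50 is the concentration giving 50% growth inhibition. Means of three to five determinations ±SD.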

[2] = target: Protein-S-isoprenylcysteine O-methyltransferase (Rattus norvegicus) (UniProt Q9WVM4); assay: In vitro inhibition of Prenylated protein methyltransferase of rat brain cerebellar synaptosomes was assessed from the amount of [3H]-methyl esters formed in 15 min; assay type: subcellular
Method in brief: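 Compounds at 150 μM final were tested as methyl acceptors. Enzyme source was rat brain cerebellar synaptosomes (100 μg protein) with 25 μM [methyl-3H]AdoMet ([…]) as methyl donor. Read-out was [3H]methyl esters formed in 15 min, in quadruplicate, ±SEM. Detection limit about 3 pmol.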

[3] = target: Protein-S-isoprenylcysteine O-methyltransferase (Rattus norvegicus, UniProt Q9WVM4); assay: Ability to inhibit prenylated protein methyltransferase (PPMTase) in cell free systems
Method in brief: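 PPMTase source: rat cerebellum synaptosomal membranes (100 μg protein). Substrate 50 μM AFC with 25 μM [methyl-3H]AdoMet, 37 °C for 15 min, with and without a range of inhibitor concentrations, run in duplicate. Activity with drug is expressed as percent of activity without drug, and Ki is derived from the inhibition curves.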

EJ [4] = assay: The highest nontoxic concentration for human Ha-ras-transformed rat 1 (EJ) cells was determined by MTT staining method; assay type: functional
Method in brief: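 EJ (Ha-ras-transformed Rat1) cultures treated with compound were stained with MTT to detect live cells, with trypan blue also used to detect dead cells. The value reported is the highest concentration without toxicity.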

EJ [5] = assay: Effective concentration required for 50% inhibition of growth of human Ha-ras-transformed rat 1 (EJ)cells; not active at 200 uM; assay type: functional, cell-based; method in brief: as §1

Protein-S-isoprenylcysteine O-methyltransferase (Rattus norvegicus), sequence (Q9WVM4 whole entry): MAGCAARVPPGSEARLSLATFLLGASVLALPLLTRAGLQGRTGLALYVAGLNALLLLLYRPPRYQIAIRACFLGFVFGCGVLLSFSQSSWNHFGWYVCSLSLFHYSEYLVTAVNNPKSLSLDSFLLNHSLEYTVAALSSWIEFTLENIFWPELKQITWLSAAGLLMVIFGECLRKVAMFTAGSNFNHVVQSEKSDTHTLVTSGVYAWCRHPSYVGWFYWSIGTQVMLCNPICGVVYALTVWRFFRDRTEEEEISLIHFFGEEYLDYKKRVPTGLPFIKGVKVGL
Protein-S-isoprenylcysteine O-methyltransferase, sequence (Q9WVM4 whole entry): as above

| Amount formed [2] [pmol] | Ki [3] [µM] | SMILES | EC50 (EJ [1]) [µM] | Cytotoxic endpoint (EJ [4]) [µM] | EC50 (EJ [5]) |
| --- | --- | --- | --- | --- | --- |
| 0.37 | 8 | CC(C)=CCC/C(C)=C/CC/C(C)=C/CNc1ccc(Cl)c(C(=O)O)c1 | 30.8 | 200 |  |
| 0.89 | 72.8 | CC(C)=CCC/C(C)=C/CC/C(C)=C/CSc1ccc(N)cc1C(=O)O |  | 25 | Not Active |
| 0.76 | 2.8 | CC(C)=CCC/C(C)=C/CC/C(C)=C/CSc1ccccc1C(=O)O [SALIRASIB] | 7.5 | 200 |  |

Continued, molecule first:

| SMILES | Amount formed [2] [pmol] | Ki [3] [µM] | EC50 (EJ [1]) [µM] | Cytotoxic endpoint (EJ [4]) [µM] | EC50 (EJ [5]) |
| --- | --- | --- | --- | --- | --- |
| CC(=O)N(C/C=C(\C)CC/C=C(\C)CCC=C(C)C)C(CS)C(=O)O (stereo not drawn) | 52.5 |  |  |  |  |
| CCC(=O)SC/C=C(\C)CC/C=C(\C)CCC=C(C)C | 26.3 |  |  |  |  |
| CC(C)=CCC/C(C)=C/CC/C(C)=C/CSc1ncccc1C(=O)O | 0.73 | 14.9 | 126 | 200 |  |
